According to ChEMBL document CHEMBL1687722, “Mode of action of Ranbezolid against staphylococci and structural modeling studies of its interaction with ribosomes” (Antimicrob Agents Chemother, 2009):
≈ marks a conversion by molar mass, not a printed value. Calls of active or inactive are those of the source. The rule behind the calls is not given here.

How the values were obtained:
Staphylococcus aureus [1] = assay: Induction of bacterial membrane damage in Staphylococcus aureus ATCC 25923 at 15 uM by BacLight assay; assay type: functional
Method in brief: (§1)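 Mid-log cells (overnight MHB culture at 37°C, diluted 1:100, grown to OD600 0.5–0.6) washed in water, diluted 1:20 into water containing compound, shaken 15–30 min at room temperature (25°C). Washed, adjusted to OD670 0.325, stained with BacLight reagent (3 µl/ml) for 15 min in the dark. Syto 9 (480/500 nm)/propidium iodide (490/635 nm) fluorescence ratio expressed versus control; <40% of control indicates membrane damage.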

[2] = test system: Staphylococcus epidermidis; assay: Induction of bacterial membrane damage in Staphylococcus epidermidis ATCC 23760 at 15 uM by BacLight assay; assay type: functional; method in brief: as §1
[3] = test system: Staphylococcus epidermidis; assay: Inhibition of protein synthesis in Staphylococcus epidermidis ATCC 23760 assessed as incorporation of [14C]isoleucine at 2 ug/ml by liquid scintillation counter; assay type: functional, organism-based
Method in brief: (§2)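 Whole-cell macromolecular synthesis. Cells grown in MHB to early log phase (OD600 0.3) were given a labelled precursor: [3H]thymidine, [3H]uridine or [3H]N-acetylglucosamine at 1 µCi/ml, or [14C]isoleucine or [14C]acetate at 0.1 µCi/ml. Drug was added 5 min later. Macromolecules were precipitated with ice-cold TCA (5% final), filtered, dried overnight at 37°C and counted by scintillation. A pathway-specific antibiotic was run as positive control.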

[4] = test system: Staphylococcus epidermidis; assay: Antimicrobial activity against Staphylococcus epidermidis ATCC 23760 by microdilution method; assay type: functional
Method in brief: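 MIC determined by broth microdilution in the course of the macromolecular synthesis work; cultures grown in Mueller-Hinton broth.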

[5] = test system: Staphylococcus epidermidis; assay: Inhibition of lipid synthesis in Staphylococcus epidermidis ATCC 23760 assessed as incorporation of [14C]acetate at 2 ug/ml after 60 mins by liquid scintillation counter; assay type: functional, organism-based; method in brief: as §2
Staphylococcus aureus [6] = assay: Inhibition of RNA synthesis in Staphylococcus aureus ATCC 25923 assessed as incorporation of [3H]uridine at 2 ug/ml by liquid scintillation counter; assay type: functional, organism-based; method in brief: as §2
[7] = test system: Staphylococcus epidermidis; assay: Inhibition of DNA synthesis in Staphylococcus epidermidis ATCC 23760 assessed as incorporation of [3H]thymidine at 2 ug/ml by liquid scintillation counter; assay type: functional, organism-based; method in brief: as §2
[8] = test system: Staphylococcus epidermidis; assay: Inhibition of cell wall synthesis in Staphylococcus epidermidis ATCC 23760 assessed as incorporation of [3H]N-acetylglucosamine at 2 ug/ml after 60 mins by liquid scintillation counter; assay type: functional, organism-based; method in brief: as §2
Staphylococcus aureus [9] = assay: Inhibition of protein synthesis in Staphylococcus aureus ATCC 25923 assessed as incorporation of [14C]isoleucine at 2 ug/ml by liquid scintillation counter; assay type: functional, organism-based; method in brief: as §2
Staphylococcus aureus [10] = assay: Inhibition of DNA synthesis in Staphylococcus aureus ATCC 25923 assessed as incorporation of [3H]thymidine at 2 ug/ml by liquid scintillation counter; assay type: functional, organism-based; method in brief: as §2
[11] = test system: Staphylococcus epidermidis; assay: Inhibition of RNA synthesis in Staphylococcus epidermidis ATCC 23760 assessed as incorporation of [3H]uridine at 2 ug/ml by liquid scintillation counter; assay type: functional, organism-based; method in brief: as §2
[12] = test system: Staphylococcus epidermidis; assay: Bacteriostatic activity against Staphylococcus epidermidis ATCC 23760 at 4 X MIC after 24 hrs by time-kill analysis; assay type: functional, organism-based
[13] = Inhibition of ribosomal activity in Escherichia coli S30 by coupled transcription/translation assay; assay type: subcellular, Ribosome
Method in brief: (§3)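 Cell-free coupled transcription/translation of a luciferase gene, using E. coli S30 extract (bacterial) or a TNT kit (mammalian ribosomes). Percent inhibition of luciferase activity across a range of drug concentrations was calculated relative to the no-drug control.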

[14] = test system: Staphylococcus epidermidis; assay: Induction of bacterial membrane damage in Staphylococcus epidermidis ATCC 23760 at 4 ug/mL by BacLight assay; assay type: functional, organism-based
Method in brief: (§4)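 BacLight membrane integrity. Mid-log MHB cultures (OD600 0.5–0.6) were washed and resuspended in water, then exposed to drug at 1–8 µg/ml for 15–30 min at room temperature (25°C) with shaking. Cells were washed, set to OD670 0.325 and stained with Syto 9/propidium iodide for 15 min in the dark. The Syto 9 (480/500 nm) to PI (490/635 nm) fluorescence ratio was compared with untreated controls. Valinomycin and CCCP served as positive controls.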

Staphylococcus aureus [15] = assay: Induction of bacterial membrane damage in Staphylococcus aureus ATCC 25923 at 4 ug/mL by BacLight assay; assay type: functional, organism-based; method in brief: as §4
Staphylococcus aureus [16] = assay: Bacteriostatic activity against Staphylococcus aureus ATCC 25923 at 8 times MIC after 30 hrs by time-kill analysis; assay type: functional, organism-based
Ribosome = assay: Inhibition of mammalian ribosomal activity by coupled transcription/translation assay; assay type: subcellular; method in brief: as §3
Staphylococcus aureus [17] = assay: Antimicrobial activity against Staphylococcus aureus ATCC 25923 by microdilution method; assay type: functional
[18] = test system: Staphylococcus epidermidis; assay: Induction of bacterial membrane damage in Staphylococcus epidermidis ATCC 23760 at 2 to 8 ug/mL by BacLight assay; assay type: functional, organism-based; method in brief: as §4
Staphylococcus aureus [19] = assay: Inhibition of DNA synthesis in Staphylococcus aureus ATCC 25923 assessed as incorporation of [3H]thymidine at 1 ug/ml by liquid scintillation counter; assay type: functional, organism-based; method in brief: as §2
[20] = test system: Staphylococcus epidermidis; assay: Inhibition of protein synthesis in Staphylococcus epidermidis ATCC 23760 assessed as incorporation of [14C]isoleucine at 1 ug/ml by liquid scintillation counter; assay type: functional, organism-based; method in brief: as §2
[21] = test system: Staphylococcus epidermidis; assay: Bactericidal activity against Staphylococcus epidermidis ATCC 23760 at 4 ug/ml after 6 hrs by time-kill analysis; assay type: functional, organism-based
[22] = test system: Staphylococcus epidermidis; assay: Bactericidal activity against Staphylococcus epidermidis ATCC 23760 at 8 ug/ml after 4 hrs by time-kill analysis; assay type: functional, organism-based
[23] = test system: Staphylococcus epidermidis; assay: Inhibition of RNA synthesis in Staphylococcus epidermidis ATCC 23760 assessed as incorporation of [3H]uridine at 1 ug/ml by liquid scintillation counter; assay type: functional, organism-based; method in brief: as §2
[24] = test system: Staphylococcus epidermidis; assay: Inhibition of DNA synthesis in Staphylococcus epidermidis ATCC 23760 assessed as incorporation of [3H]thymidine at 1 ug/ml by liquid scintillation counter; assay type: functional, organism-based; method in brief: as §2
[25] = test system: Staphylococcus epidermidis; assay: Induction of bacterial membrane damage in Staphylococcus epidermidis ATCC 23760 at 1 ug/mL by BacLight assay relative to untreated control; assay type: functional, organism-based; method in brief: as §4
[26] = test system: Staphylococcus epidermidis; assay: Induction of bacterial membrane damage in Staphylococcus epidermidis ATCC 23760 at 2 ug/mL by BacLight assay relative to untreated control; assay type: functional; method in brief: as §4
[27] = test system: Staphylococcus epidermidis; assay: Inhibition of lipid synthesis in Staphylococcus epidermidis ATCC 23760 assessed as incorporation of [14C]acetate at 1 ug/ml after 60 mins by liquid scintillation counter; assay type: functional, organism-based; method in brief: as §2
[28] = test system: Staphylococcus epidermidis; assay: Inhibition of cell wall synthesis in Staphylococcus epidermidis ATCC 23760 assessed as incorporation of [3H]N-acetylglucosamine at 1 ug/ml after 60 mins by liquid scintillation counter; assay type: functional, organism-based; method in brief: as §2
[29] = Ratio of IC50 for mammalian ribosomal activity to ribosomal activity in Escherichia coli S30 by coupled transcription/translation assay; assay type: subcellular; details: Ribosome
Staphylococcus aureus [30] = assay: Bactericidal activity against Staphylococcus aureus ATCC 25923 at 16 ug/ml by time-kill analysis; assay type: functional, organism-based
[31] = test system: Staphylococcus epidermidis; assay: Bactericidal activity against Staphylococcus epidermidis ATCC 23760 by time-kill analysis; assay type: functional
Staphylococcus aureus [32] = assay: Inhibition of protein synthesis in Staphylococcus aureus ATCC 25923 assessed as incorporation of [14C]isoleucine at 1 ug/ml by liquid scintillation counter; assay type: functional, organism-based; method in brief: as §2
Staphylococcus aureus [33] = assay: Inhibition of RNA synthesis in Staphylococcus aureus ATCC 25923 assessed as incorporation of [3H]uridine at 1 ug/ml by liquid scintillation counter; assay type: functional, organism-based; method in brief: as §2
Staphylococcus aureus [34] = assay: Induction of bacterial membrane damage in Staphylococcus aureus ATCC 25923 at 100 uM by BacLight assay; assay type: functional; method in brief: as §1
[35] = test system: Staphylococcus epidermidis; assay: Induction of bacterial membrane damage in Staphylococcus epidermidis ATCC 23760 at 100 uM by BacLight assay; assay type: functional; method in brief: as §1

Q: Which results are given for `N#CC(C#N)=NNc1cccc(Cl)c1` [CARBONYL CYANIDE M-CHLOROPHENYLHYDRAZONE]?
A: Activity (Staphylococcus aureus [1]): <40%; Activity [2]: <40%

Q: Which inhibition [3] does the source give for `CC(=O)NC[C@H]1CN(c2ccc(N3CCOCC3)c(F)c2)C(=O)O1` [LINEZOLID] here?
A: The inhibition was “Active”.

Q: What about the MIC [4] of the same molecule?
A: Its MIC is 2 mg/L (≈ 5.93 µM).

Q: And the inhibition [5]?
A: The inhibition was “Active”.

Q: And the inhibition (Staphylococcus aureus [6])?
A: Its inhibition is “inactive”.

Q: What about the inhibition [7] of the same molecule?
A: Its inhibition is “inactive”.

Q: And the inhibition [8]?
A: The inhibition was “Active”.

Q: What about the inhibition (Staphylococcus aureus [9]) of the same molecule?
A: The inhibition was “Active”.

Q: And the inhibition (Staphylococcus aureus [10])?
A: Its inhibition is “inactive”.

Q: What about the inhibition [11] of the same molecule?
A: Its inhibition is “inactive”.

Q: And the Activity [12]?
A: Its Activity is “Active”.

Q: And the IC50 [13]?
A: Its IC50 is 0.1 mM.

Q: And the Activity [14]?
A: Its Activity is “inactive”.

Q: What about the Activity (Staphylococcus aureus [15]) of the same molecule?
A: The Activity was “inactive”.

Q: And the Activity (Staphylococcus aureus [16])?
A: Its Activity is “Active”.

Q: And the IC50 (Ribosome)?
A: The IC50 was 11.9 mM.

Q: What does the source list for `CC(=O)NC[C@H]1CN(c2ccc(N3CCN(Cc4ccc([N+](=O)[O-])o4)CC3)c(F)c2)C(=O)O1` [RANBEZOLID]?
A: MIC (Staphylococcus aureus [17]): 1 mg/L (≈ 2.17 µM); Activity [18]: Active; inhibition (Staphylococcus aureus [19]): inactive; MIC [4]: 1 mg/L (≈ 2.17 µM); inhibition [20]: Active; Activity [21]: Active; Activity [22]: Active; inhibition [23]: inactive; inhibition [24]: inactive; Activity [25]: inactive; Activity [26]: 50%; inhibition [27]: Active; inhibition [28]: Active; Ratio [29]: 865; Activity (Staphylococcus aureus [30]): Active; IC50 [13]: 0.017 mM; Activity [31]: 99.9%; Activity [14]: Active; Activity (Staphylococcus aureus [15]): inactive; Activity (Staphylococcus aureus [16]): Active; inhibition (Staphylococcus aureus [32]): Active; inhibition (Staphylococcus aureus [33]): inactive; IC50 (Ribosome): 14.7 mM

Q: For `CC(C)[C@@H]1NC(=O)[C@H](C)OC(=O)[C@@H](C(C)C)NC(=O)[C@@H](C(C)C)OC(=O)[C@H](C(C)C)NC(=O)[C@H](C)OC(=O)[C@@H](C(C)C)NC(=O)[C@@H](C(C)C)OC(=O)[C@H](C(C)C)NC(=O)[C@H](C)OC(=O)[C@@H](C(C)C)NC(=O)[C@@H](C(C)C)OC1=O` [VALINOMYCIN], which Activity (Staphylococcus aureus [34]) is on record?
A: The Activity was less than 40%.

Q: What about the Activity [35] of the same molecule?
A: The Activity was less than 40%.
